From ChEMBL document CHEMBL2169742, “Design, synthesis, and biological evaluation of novel transrepression-selective liver X receptor (LXR) ligands with 5,11-dihydro-5-methyl-11-methylene-6H-dibenz[b,e]azepin-6-one skeleton” (J Med Chem, 2012) come the findings set out here.

The target in data set [1] is T1, Oxysterols receptor LXR-alpha (Homo sapiens, UniProt Q13133).
T1 sequence (Q13133 whole entry): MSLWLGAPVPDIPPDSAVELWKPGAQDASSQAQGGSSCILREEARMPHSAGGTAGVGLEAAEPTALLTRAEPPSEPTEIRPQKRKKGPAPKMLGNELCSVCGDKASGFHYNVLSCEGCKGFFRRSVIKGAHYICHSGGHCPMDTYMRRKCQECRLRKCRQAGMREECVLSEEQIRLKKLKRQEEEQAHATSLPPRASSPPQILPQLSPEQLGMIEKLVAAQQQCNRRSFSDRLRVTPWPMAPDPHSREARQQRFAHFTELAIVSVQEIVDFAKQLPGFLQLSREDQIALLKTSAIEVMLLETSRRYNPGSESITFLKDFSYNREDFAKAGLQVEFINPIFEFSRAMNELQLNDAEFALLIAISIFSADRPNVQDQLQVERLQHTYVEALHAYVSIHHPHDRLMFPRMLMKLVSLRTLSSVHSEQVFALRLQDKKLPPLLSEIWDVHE
Put plainly: Transactivational antagonist activity at human LXRalpha transfected in HEK293 cells expressing CMX-Gal4N assessed as inhibition of T1317-induced luciferase activity after 16 hrs by reporter gene assay. The data set is classed as functional, cell-based.

For data set [2], the target named is T1, Oxysterols receptor LXR-alpha. Put plainly: Transactivational agonist activity at human LXRalpha transfected in HEK293 cells coexpressing CMX-Gal4N-SRC1 assessed as SRC1 recruitment at 10 uM after 16 hrs by mammalian two-hybrid assay. The conditions noted are these: hek293, 16 h. Format: cell-based. Put shortly: (§1)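 Mammalian two-hybrid in HEK293 cells by calcium phosphate cotransfection: CMX-VP16N-hLXRα, Gal4N-fused SRC1, DRIP205, NCoR or SMRT (15 ng), tk-MH100×4-luc (50 ng) and CMX-β-gal (10 ng). Compound or DMSO added 8 h after transfection for 16 h. Luciferase was normalized to β-galactosidase, in triplicate.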

For data set [3], the system named is Peritoneal macrophage cell. The data set is described as follows: Inhibition of LPS-induced IL-6 mRNA expression in LXRalpha-deficient C57BL/6J mouse peritoneal macrophages at 10 uM incubated for 6 hrs prior to LPS-challenge measured after 18 hrs by RT-PCR analysis. The data set is classed as functional, cell-based. Put shortly: (§2)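 Thioglycollate-elicited peritoneal macrophages (wild-type C57BL/6J or LXRα-null, 8–10 weeks) were plated at 4 × 10⁶/well and pretreated with compound 6 h before LPS 100 ng/mL. Cells were harvested after 18 h. il-6 and il-1β mRNA were measured by real-time quantitative PCR, normalized to GAPDH.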

Data set [4] in a line: Transrepressional activity at LXR in C57BL/6J mouse peritoneal macrophages assessed as inhibition of LPS-induced IL-1beta mRNA expression at 10 uM incubated for 6 hr prior to LPS-challenge measured after 18 hrs by RT-PCR analysis. The procedure, abridged:
as §2

The target of data set [5] is T2, Peroxisome proliferator-activated receptor gamma (Homo sapiens) (UniProt P37231).
T2 sequence (whole entry): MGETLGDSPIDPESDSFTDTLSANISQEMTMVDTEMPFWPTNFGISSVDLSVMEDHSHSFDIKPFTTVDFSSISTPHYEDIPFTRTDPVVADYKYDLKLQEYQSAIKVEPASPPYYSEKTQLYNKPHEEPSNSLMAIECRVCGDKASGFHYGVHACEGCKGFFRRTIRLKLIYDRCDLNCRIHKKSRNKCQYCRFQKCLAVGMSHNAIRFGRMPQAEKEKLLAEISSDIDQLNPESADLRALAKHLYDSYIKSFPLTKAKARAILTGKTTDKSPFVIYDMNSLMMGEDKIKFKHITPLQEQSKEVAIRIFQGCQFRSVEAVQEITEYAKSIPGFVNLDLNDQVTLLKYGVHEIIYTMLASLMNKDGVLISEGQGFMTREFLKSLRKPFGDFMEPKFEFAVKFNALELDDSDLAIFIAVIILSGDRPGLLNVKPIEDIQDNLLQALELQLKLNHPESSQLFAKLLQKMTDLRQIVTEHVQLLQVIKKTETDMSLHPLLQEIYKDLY
Put plainly: Antagonist activity at human Gal4-fused PPARgamma assessed as inhibition of ciglitazone-induced luciferase activity at 0.1 to 10 uM by reporter gene assay. Format: functional.

In data set [6] the target is T1, Oxysterols receptor LXR-alpha. Put plainly: Transactivational agonist activity at human LXRalpha transfected in HEK293 cells expressing CMX-Gal4N assessed as luciferase activity at 30 uM after 16 hrs by reporter gene assay. Format: cell-based. The note with it: hek293, 16 h. A general note: Reporter assays use an easily measured gene product as a stand-in for the process of interest.

For data set [7] the target is unchanged. Put plainly: Transactivational agonist activity at human LXRalpha transfected in HEK293 cells coexpressing CMX-Gal4N-DRIP205 assessed as DRIP205 recruitment at 10 uM after 16 hrs by mammalian two-hybrid assay. Format: cell-based. The conditions noted are these: hek293, 16 h. Put shortly: as §1
Data set [8] addresses T3, Retinoic acid receptor RXR-alpha (Homo sapiens) (UniProt P19793).
T3 sequence (whole entry): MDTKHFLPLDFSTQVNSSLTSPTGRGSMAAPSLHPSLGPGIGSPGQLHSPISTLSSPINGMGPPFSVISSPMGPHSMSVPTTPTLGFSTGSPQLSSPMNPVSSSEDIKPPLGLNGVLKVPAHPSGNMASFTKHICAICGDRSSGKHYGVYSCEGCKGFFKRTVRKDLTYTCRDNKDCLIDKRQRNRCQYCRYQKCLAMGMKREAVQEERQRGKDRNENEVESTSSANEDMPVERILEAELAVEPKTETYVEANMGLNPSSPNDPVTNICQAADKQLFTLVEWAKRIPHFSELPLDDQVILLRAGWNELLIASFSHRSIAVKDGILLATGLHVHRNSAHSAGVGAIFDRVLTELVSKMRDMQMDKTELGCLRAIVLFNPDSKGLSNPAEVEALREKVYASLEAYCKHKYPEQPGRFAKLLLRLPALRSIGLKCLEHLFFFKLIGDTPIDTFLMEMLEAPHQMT
The data set is described as follows: Agonist activity at human Gal4-fused RXRalpha assessed as luciferase activity at 0.1 to 10 uM by reporter gene assay. The data set is classed as functional.

The test system of data set [9] is Peritoneal macrophage cell. Put plainly: Inhibition of LPS-induced IL-1beta mRNA expression in LXRalpha-deficient C57BL/6J mouse peritoneal macrophages at 10 uM incubated for 6 hrs prior to LPS-challenge measured after 18 hrs by RT-PCR analysis. Format: functional, cell-based. The procedure, abridged: as §2
Data set [10] concerns the target T2, Peroxisome proliferator-activated receptor gamma (Homo sapiens). The data set is described as follows: Agonist activity at human Gal4-fused PPARgamma assessed as luciferase activity at 10 uM by reporter gene assay relative to control. Format: functional.
Data set [11] has as its system Peritoneal macrophage cell. Put plainly: Inhibition of LPS-induced IL-6 production in LXRalpha,LXRbeta-deficient C57BL/6J mouse peritoneal macrophages at 10 uM incubated for 6 hrs prior to LPS-challenge measured after 18 hrs by ELISA. Format: functional, cell-based. Put shortly: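 Thioglycollate-elicited peritoneal macrophages came from 8–10-week LXRα/β-null mice on C57BL/6J background, harvested 4 days post-injection. They were adhered, rested 24 h and plated at 2 × 10⁵/well, then pretreated with compound 6 h before LPS 10 ng/mL. Supernatant mIL-6 was measured by ELISA after 18 h; means ± SE of ≥3 independent measurements, ANOVA.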
On the technique in general: An ELISA detects its analyte on a solid surface through an enzyme-linked reagent.

Data set [12] deals with T4, Oxysterols receptor LXR-alpha (Homo sapiens) (UniProt Q13133).
T4 sequence (whole entry): T1 sequence (Q13133 whole entry)
The data set is described as follows: Transactivational antagonist activity at human LXRalpha transfected in HEK293 cells coexpressing CMX-Gal4N-NCoR assessed as NCoR recruitment after 16 hrs by reporter gene assay. The data set is classed as functional, cell-based. Put shortly:
as §1

Activity calls are given as the source filed them. No cut-off for these calls is given here.

For the compound `C=C1c2ccccc2C(=O)N(C)c2ccc(CC)cc21`, the IC50 – broadly, the concentration that gives 50% inhibition – in data set [1] was more than 30 µM. Also, the Activity entry was “Non-toxic” in [2]; “Not Active” in data set [6]; “Non-toxic” in data set [7]; 20% in data set [10]; “Dose-dependent effect” in data set [12]. Moreover, the inhibition result in [3], in [5], in data set [9] and in [11] was “inactive” throughout. The inhibition entry in data set [4] is “Active”. In addition, the outcome in data set [8] was inactive.
